The test system of data set [1] is Rattus norvegicus. Nature of the data set: Uterotrophic activity in ovariectomized weaned Sprague-Dawley rat assessed as uterine weight at 10 ug/kg/day measured after 3 days (reference value: 100 +/- 15%). In kind it is ADME, organism-based, Uterus. Conditions: in vivo, 0.01 mg/kg, 72 h. In outline:
(§1)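 Weaned rats were ovariectomized and left untreated for 3 days. They were then dosed for 3 days with 17-ethinylestradiol 10 µg/kg/day or test compound 10 mg/kg/day, with 1% CMC as the vehicle control. Rats were then killed and the uterus removed, trimmed and weighed. Results are % of control uterine weight, mean ± SD; N = 7; Student's t test.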

The test system of data set [2] is Rattus norvegicus. As to the kind of experiment: Hypocholesterolemic activity in Sprague-Dawley rat assessed as serum cholesterol level at 10 mg/kg/day, po administered via intubation measured on day 4 by Liebermann-Burchard method relative to control. In kind it is functional. The essentials: (§2)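 Male Sprague-Dawley rats given compound homogenized in 1% CMC once daily at 11:00 a.m. by oral intubation needle (0.2 cc), doses calculated on weekly body weights; tail-vein blood drawn 24 h after last dose; nonhemolyzed serum (30 μ) assayed by modified Liebermann-Burchard method; N = 8; % of control, mean ± SD; Student's t test.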

The test system of data set [3] is Rattus norvegicus. Nature of the data set: Hypocholesterolemic activity in Sprague-Dawley rat assessed as serum cholesterol level at 10 mg/kg/day, po administered via intubation measured on day 10 by Liebermann-Burchard method relative to control. The class given is functional. In outline:
as §2

The test system of data set [4] is Rattus norvegicus. As to the kind of experiment: Hypocholesterolemic activity in Sprague-Dawley rat assessed as serum cholesterol level at 10 mg/kg/day, po administered via intubation measured on day 16 by Liebermann-Burchard method relative to control. In kind it is functional. In outline: as §2
In data set [5] the test system is Rattus norvegicus. As to the kind of experiment: Toxicity in Sprague-Dawley rat assessed as increase in body weight at 10 mg/kg/day measured on day 10 (reference value: 160 +/- 13%). Conditions: in vivo. In kind it is organism-based.
Data set [6] deals with Rattus norvegicus. As to the kind of experiment: Toxicity in Sprague-Dawley rat assessed as increase in body weight at 10 mg/kg/day measured on day 16 (reference value: 195 +/- 16%). The class given is organism-based. Conditions: in vivo.
Data set [7] deals with Rattus norvegicus. Nature of the data set: Uterotrophic activity in ovariectomized weaned Sprague-Dawley rat assessed as uterine weight at 10 mg/kg/day measured after 3 days (reference value: 100 +/- 15%). The class given is ADME, organism-based, Uterus. Conditions: in vivo, 72 h. The essentials:
as §1

`C#C[C@]1(O)CC[C@H]2[C@@H]3CCc4cc(O)ccc4[C@H]3CC[C@@]21C` [ETHINYL ESTRADIOL]: the Activity in the data set with Rattus norvegicus [1] is recorded as 372%.
Consider `CCCCCCCCCCC(=O)CCCCC`, for which the Activity is 70% with Rattus norvegicus [2]; 92% in the data set on Rattus norvegicus [3]; 100% with Rattus norvegicus [4]; 168% in the data set on Rattus norvegicus [5]; 209% with Rattus norvegicus [6].
Consider `CCCCCCCCCCCC(=O)CCCC`, for which the Activity with Rattus norvegicus [2] was found to be 63%; in the data set on Rattus norvegicus [3], 89%; in the data set with Rattus norvegicus [4] it was 94%; in the data set with Rattus norvegicus [5], 165%; in the data set on Rattus norvegicus [6], 206%.
Regarding `CCCCCCCCC(=O)CCCCCCC`, the Activity in the data set on Rattus norvegicus [2] came out at 102%; in the data set on Rattus norvegicus [3], 97%; with Rattus norvegicus [4], 72%; in the data set on Rattus norvegicus [5], 167%; in the data set on Rattus norvegicus [6] it was 209%.
`CCCCCCCCCCCCC(=O)CCC`: the Activity in the data set with Rattus norvegicus [2] is on record as 65%; with Rattus norvegicus [3], 89%; with Rattus norvegicus [4], 103%; with Rattus norvegicus [5], 175%; in the data set with Rattus norvegicus [6] it was 213%.
Take `CCCCCCCCCCCCCC(=O)CC`: the Activity in the data set with Rattus norvegicus [2] was determined as 64%; in the data set with Rattus norvegicus [3] it was 83%; in the data set with Rattus norvegicus [4], 92%; with Rattus norvegicus [5], 167%; in the data set with Rattus norvegicus [6], 212%.
In the case of `CCCCCCCCCC(=O)CCCCCC`, the Activity is given as 89% in the data set with Rattus norvegicus [2]; 89% in the data set with Rattus norvegicus [3]; 77% in the data set with Rattus norvegicus [4]; 169% in the data set with Rattus norvegicus [5]; 207% with Rattus norvegicus [6].
Consider `CCCCCCCCCCCCCCCC(C)=O`, for which the Activity in the data set on Rattus norvegicus [2] amounted to 83%; in the data set with Rattus norvegicus [3], 75%; in the data set on Rattus norvegicus [4], 74%; in the data set on Rattus norvegicus [5], 165%; with Rattus norvegicus [6], 229%; in the data set on Rattus norvegicus [7], 76%.
Take `CCCCCCCCCCCCCC(C)=O`: the Activity was determined as 114% in the data set on Rattus norvegicus [2]; 113% in the data set with Rattus norvegicus [3]; 98% with Rattus norvegicus [4]; 156% in the data set with Rattus norvegicus [5]; 233% in the data set on Rattus norvegicus [6].
For `CCOC(=O)C(C)(C)Oc1ccc(Cl)cc1` [CLOFIBRATE], the Activity stood at 100% with Rattus norvegicus [2], 98% in the data set with Rattus norvegicus [3] and 106% in the data set with Rattus norvegicus [4].
With `CCCCCCCCCCCCCCCCC(C)=O`, the Activity is recorded as 79% in the data set with Rattus norvegicus [2]; 86% with Rattus norvegicus [3]; 73% in the data set on Rattus norvegicus [4]; 175% in the data set on Rattus norvegicus [5]; 242% with Rattus norvegicus [6].

Source of the values: ChEMBL document CHEMBL3272112, “Cycloalkanones. 8. Hypocholesterolemic activity of long-chain ketones related to pentadecanone” (J Med Chem, 1976).
